In brackets after ≈: the same amount, converted by molar mass. Several values for one entry are separate records, joined by “and”; a condition that tells them apart may be missing. Identical values can stand only once.
Tests used:
[1] = system: K. pneumoniae BAA2146 (NDM-1); assay: MIC / checkerboard assay, K. pneumoniae BAA2146; assay type: cell-based; conditions: carbapenem alone
Outline: (§1)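 Carbapenem (meropenem or doripenem) MICs were determined in μg mL−1 against NDM-producing K. pneumoniae and E. coli isolates. Each was tested alone and in the presence of fixed test compound at 16 μg mL−1 (7 μM) or 32 μg mL−1 (14 μM). Fold change is the MIC with compound relative to carbapenem alone.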

[2] = system: K. pneumoniae R3934 (NDM-1); assay: MIC / checkerboard assay, K. pneumoniae R3934; assay type: cell-based; conditions: carbapenem alone
Outline: as §1

K. pneumoniae R3934 = assay: Time-kill kinetics of carbapenem combinations; assay type: cell-based; conditions: carbapenem alone (meropenem 8 μg mL^−1, doripenem 2 μg mL^−1)
Outline: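 K. pneumoniae R3934 (NDM-1) was exposed to meropenem (4 or 8 μg mL−1) or doripenem (0.5 or 1 μg mL−1) with the test compound at 32 μg mL−1. Controls were untreated cultures and carbapenem alone (meropenem 8, doripenem 2 μg mL−1). Viable counts (Log CFU mL−1) were taken at 2, 4, 6 and 24 h; <50 CFU mL−1 was flagged.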

[3] = system: E. coli EN5141 (NDM-1, OXA-1); assay: MIC / checkerboard assay, E. coli EN5141; assay type: cell-based; conditions: carbapenem alone
Outline: as §1

[4] = system: K. pneumoniae EN5136 (NDM-1, OXA-1, SHV); assay: MIC / checkerboard assay, K. pneumoniae EN5136; assay type: cell-based; conditions: carbapenem alone
Outline: as §1

[5] = system: clinical isolates of NDM producing K. pneumoniae and E. coli; assay: Checkerboard assay, summary over NDM-producing isolates; assay type: cell-based; conditions: for fold decrease in the MIC value: with 16 μg mL^−1 VanNHdipi (7 μM); for fold reduction of the MIC value: with 32 μg mL^−1 VanNHdipi (14 μM), all strains
Outline: as §1

VIM-1 and IMP-1 = conditions: cited from earlier work
NDM-1 and VIM-2 = conditions: cited from earlier work
IMP-1 = IMP-1 (Serratia marcescens, UniProt P52699); assay: MBL inhibition, nitrocefin absorbance assay, IMP-1; assay type: biochemical
IMP-1, sequence (P52699 19-246, looked up, species assumed): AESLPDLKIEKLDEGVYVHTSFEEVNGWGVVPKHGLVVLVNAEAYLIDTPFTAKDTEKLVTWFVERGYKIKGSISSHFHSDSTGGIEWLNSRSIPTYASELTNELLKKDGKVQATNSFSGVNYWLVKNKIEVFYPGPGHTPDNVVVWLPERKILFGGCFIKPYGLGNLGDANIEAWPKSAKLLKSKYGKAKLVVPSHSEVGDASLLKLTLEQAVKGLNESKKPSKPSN
Outline: (§2)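 Absorbance inhibition assay for purified metallo-β-lactamases from a seven-enzyme panel. Nitrocefin served as substrate; enzyme hydrolysis of its β-lactam ring shifts the absorption spectrum, which is monitored by absorbance. IC50 was determined for the test compound.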

NDM-1 = NDM-1 (Klebsiella pneumoniae, UniProt C7C422); assay: MBL inhibition, nitrocefin absorbance assay, NDM-1; assay type: biochemical
NDM-1, sequence (C7C422 29-270, looked up): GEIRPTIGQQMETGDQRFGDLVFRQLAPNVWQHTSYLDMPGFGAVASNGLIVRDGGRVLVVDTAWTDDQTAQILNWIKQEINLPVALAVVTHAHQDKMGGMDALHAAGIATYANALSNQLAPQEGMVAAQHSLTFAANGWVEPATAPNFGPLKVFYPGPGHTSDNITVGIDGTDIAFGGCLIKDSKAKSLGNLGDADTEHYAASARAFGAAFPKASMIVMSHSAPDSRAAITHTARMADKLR
Outline: as §2

B. subtilis 168 [6] = assay: Cell wall biosynthesis inhibition assay; assay type: cell-based, Bacillus subtilis; conditions: at PEC (vancomycin 0.4 μM, VanNHdipi 0.16 μM)
[7] = system: vancomycin-resistant strains (VRSA and VRE); assay: MIC across the panel of vancomycin-resistant strains; assay type: cell-based, Staphylococci and Enterococci; conditions: Staphylococcus aureus
MRSA [8] = assay: Antagonization assay with N,N'-diacetyl-L-Lys-D-Ala-D-Ala; assay type: cell-based, S. aureus; conditions: Staphylococcus aureus, read-out: MIC in the presence of KAA
Outline: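 Test compound or vancomycin was pre-incubated with N,N'-diacetyl-L-Lys-D-Ala-D-Ala (KAA) before being added to the MRSA suspension for MIC determination. MIC in the presence of KAA was compared with that without KAA.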

[9] = system: MRSA, methicillin-resistant S. aureus (ATCC 33591); assay: MIC determination; assay type: cell-based; conditions: Staphylococcus aureus, ATCC33591|MRSA
MRSA ATCC 33591 biofilms = assay: Activity against mature biofilms of MRSA; assay type: cell-based, S. aureus; conditions: 20 μM, 24 h
[10] = system: B. subtilis 168 newly synthesized cytosolic proteins; assay: 2D gel-based proteome analysis with [35S]-methionine pulse labeling; assay type: cell-based, Bacillus subtilis; conditions: 10 min
Outline: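 B. subtilis 168 cultures grown to OD500 0.35 were exposed for 10 min to the test compound or vancomycin at the physiologically effective concentration. Newly synthesised cytosolic proteins were pulse-labelled with [35S]-methionine, separated by 2D gel electrophoresis and compared with untreated cells by false-colour overlay (treated red, control green). Proteins were identified by LC-MS; regulation factor is the treated/control ratio.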

MRSA [11] = assay: Time-kill kinetics against exponential phase MRSA; assay type: cell-based, S. aureus; conditions: at MIC (vancomycin: same across concentrations)
Outline: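 Exponential-phase MRSA was exposed to the test compound or vancomycin at the MIC and higher multiples. Viable counts (Log CFU mL−1) were followed over time up to 24 h.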

[12] = D-Ala-D-Lac versus D-Ala-D-Ala; cited from earlier work
[13] = system: GFP-MinD in B. subtilis 1981; assay: GFP-MinD localization; assay type: cell-based, Bacillus subtilis; conditions: at PEC (vancomycin 0.4 μM, VanNHdipi 0.16 μM)
B. subtilis = assay: MIC determination against B. subtilis; assay type: cell-based; conditions: Bacillus subtilis
B. subtilis 168 [14] = assay: Physiologically effective concentration; assay type: cell-based, Bacillus subtilis
Outline: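 B. subtilis 168 was grown to mid-log phase (OD500 0.35) and then given different concentrations of the test compound or vancomycin. The acute effect on growth was followed by optical density. The PEC is the concentration at which growth continues at a reduced rate, expressed as a multiple of the MIC.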

## C[C@@H](O)[C@H]1C(=O)N2C(C(=O)O)=C(S[C@@H]3CN[C@H](C(=O)N(C)C)C3)[C@H](C)[C@H]12 [Meropenem]
[1]
  MIC of carbapenem: 8 µg/mL
[2]
  MIC of carbapenem: 64 µg/mL
K. pneumoniae R3934
  growth inhibition: did not show any growth inhibition
[3]
  MIC of carbapenem: 2 µg/mL
[4]
  MIC of carbapenem: 8 µg/mL
[5]
  MIC: 0.06 to 4 µg/mL
  fold reduction of the MIC value: 16–32 fold
[5]; NDM-1 expressing K. pneumoniae strains
  fold decrease in the MIC value: 2-8 fold

## O=C(O)c1ncsc1NS(=O)(=O)c1cccnc1 [ANT431]
VIM-1 and IMP-1
  fold less active than against NDM-1 and VIM-2: at least 20 fold
NDM-1 and VIM-2
  inhibitory activity: sub-micromolar

## C[C@@H](O)[C@H]1C(=O)N2C(C(=O)O)=C(S[C@@H]3CN[C@H](CNS(N)(=O)=O)C3)[C@H](C)[C@H]12 [Doripenem]
[1]
  MIC of carbapenem: 16 µg/mL
[2]
  MIC of carbapenem: 16 µg/mL
K. pneumoniae R3934
  growth inhibition: no growth inhibition
[3]
  MIC of carbapenem: 8 µg/mL
[4]
  MIC of carbapenem: 8 µg/mL
[5]
  MIC: 0.06 to 4 µg/mL
  fold reduction of the MIC value: 16–32 fold
[5]; NDM producing K. pneumoniae and E. coli
  fold decrease in the MIC value: 4-16 fold

## c1ccc(CNCc2ccccn2)nc1 [BPYA, bis(pyridin-2-ylmethyl)amine]
IMP-1
  IC50: > 40000 nM
NDM-1
  IC50: 1200 nM

## CN[C@H](CC(C)C)C(=O)N[C@H]1C(=O)N[C@@H](CC(N)=O)C(=O)N[C@H]2C(=O)N[C@H]3C(=O)N[C@H](C(=O)N[C@H](C(=O)O)c4cc(O)cc(O)c4-c4cc3ccc4O)[C@H](O)c3ccc(c(Cl)c3)Oc3cc2cc(c3O[C@@H]2O[C@H](CO)[C@@H](O)[C@H](O)[C@H]2O[C@H]2C[C@](C)(N)[C@H](O)[C@H](C)O2)Oc2ccc(cc2Cl)[C@H]1O [Vancomycin]
B. subtilis 168 [6]
  inhibition of cell wall biosynthesis (bubbles on cell surface): Bubble-like formations were observed
[7]
  MIC: > 346 µM and > 512 µg/mL
MRSA [8]
  MIC: > 30 µM
[9]
  MIC: 0.6 µM (≈ 0.87 µg/mL)
MRSA ATCC 33591 biofilms
  reduction in cell viability within the biofilms: minimal activity
[10]; at PEC (vancomycin 0.4 μM, VanNHdipi 0.16 μM)
  Regulation factor (treated/control), CysC: 2.3 ± 0.1
[10]; at PEC
  Regulation factor (treated/control), GsaB: 2.8 ± 0.4
  Regulation factor (treated/control), Hom: 5.0 ± 3.8
  Regulation factor (treated/control), LysA: 2.7 ± 0.3
  Regulation factor (treated/control), MtnE: 2.4 ± 0.3
  Regulation factor (treated/control), MurF: 4.1 ± 1.6
  Regulation factor (treated/control), NfrA: 3.3 ± 0.2
  Regulation factor (treated/control), RpsB: 2.7 ± 0.3
  Regulation factor (treated/control), SdhA: 3.3 ± 1
  Regulation factor (treated/control), ThiG: 2.5 ± 0.1
  Regulation factor (treated/control), Udk: 3.1 ± 0.5
  Regulation factor (treated/control), YceC: 3.7 ± 0.9
  Regulation factor (treated/control), YoxD: 2.9 ± 0.1
  Regulation factor (treated/control), YpuA: 4.4 ± 0.3
  Regulation factor (treated/control), YqiG: 5.2 ± 1.3
  Regulation factor (treated/control), YtrB: 4.8 ± 0.5
  Regulation factor (treated/control), YtrE.2: 18.2 ± 8.98
MRSA [11]
  time to complete eradication: 24 h
[12]
  fold reduction in binding affinity: 1000 fold
[13]
  MinD delocalization: did not elicit any MinD protein delocalization
B. subtilis
  MIC: 0.2 µM (≈ 0.29 µg/mL)
B. subtilis 168 [14]; added at OD500 0.35
  PEC as multiple of MIC: 2 × MIC
B. subtilis 168 [14]; added at OD500 0.35 (mid-log phase)
  physiologically effective concentration (PEC), growth retardation: 0.4 μM
